# Laboratory results: ChEMBL document CHEMBL2346629, “Discovery and characterization of novel allosteric FAK inhibitors” (Eur J Med Chem, 2013)
# Experiments:
# [1] = test system: Proto-oncogene tyrosine-protein kinase receptor Ret (Homo sapiens), P07949 [V804L]; test: Inhibition of RET V804L mutant (unknown origin) using [gamma-33P]ATP assessed as residual activity at 3 uM
# [2] = test system: Platelet-derived growth factor receptor alpha (Homo sapiens), P16234 [T674I]; test: Inhibition of PDGFRa T674I mutant (unknown origin) using [gamma-33P]ATP assessed as residual activity at 3 uM
# [3] = target: Serine/threonine-protein kinase PAK 3 (Homo sapiens) (UniProt O75914); test: Inhibition of PAK3 (unknown origin) using [gamma-33P]ATP assessed as residual activity at 3 uM
# [4] = target: Serine/threonine-protein kinase Nek1 (Homo sapiens) (UniProt Q96PY6); test: Inhibition of NEK1 (unknown origin) using [gamma-33P]ATP assessed as residual activity at 3 uM
# [5] = target: Serine/threonine-protein kinase 26 (Homo sapiens) (UniProt Q9P289); test: Inhibition of MST4 (unknown origin) using [gamma-33P]ATP assessed as residual activity at 3 uM
# [6] = target: Serine/threonine-protein kinase MRCK beta (Homo sapiens) (UniProt Q9Y5S2); test: Inhibition of MRCKB (unknown origin) using [gamma-33P]ATP assessed as residual activity at 3 uM
# [7] = target: Casein kinase II subunit alpha (Homo sapiens) (UniProt P68400); test: Inhibition of CK2a (unknown origin) using [gamma-33P]ATP assessed as residual activity at 3 uM
# Summary of the method: (§1)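 Reaction Biology HotSpot radiometric profiling panel of 288 kinases (261 wild-type, 27 mutant). Kinase activity was read out by incorporation of [γ-33P]ATP.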
# [8] = target: Casein kinase I isoform delta (Homo sapiens) (UniProt P48730); test: Inhibition of CK1d (unknown origin) using [gamma-33P]ATP assessed as residual activity at 3 uM
# Summary of the method: (§2)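 Radiometric profiling across 288 kinases (261 wild-type, 27 mutant), run as an outsourced service. Inhibition read out as [gamma-33P]ATP incorporation into substrate.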
# [9] = target: Serine/threonine-protein kinase B-raf (Homo sapiens) (UniProt P15056); test: Inhibition of BRAF (unknown origin) using [gamma-33P]ATP assessed as residual activity at 3 uM; summary of the method: as §2
# [10] = test system: Platelet-derived growth factor receptor alpha (Homo sapiens), P16234 [D842V]; test: Inhibition of PDGFRa D842V mutant (unknown origin) using [gamma-33P]ATP assessed as residual activity at 3 uM
# [11] = test system: Fibroblast growth factor receptor 1 (Homo sapiens), P11362 [V561M]; test: Inhibition of FGFR1 V561M mutant (unknown origin) using [gamma-33P]ATP assessed as residual activity at 3 uM; summary of the method: as §1
# [12] = test system: Mast/stem cell growth factor receptor Kit (Homo sapiens), P10721 [D816V]; test: Inhibition of c-Kit D816V mutant (unknown origin) using [gamma-33P]ATP assessed as residual activity at 3 uM
# [13] = test system: Tyrosine-protein kinase ABL1 (Homo sapiens), P00519 [Y253F]; test: Inhibition of ABL1 Y253F mutant (unknown origin) using [gamma-33P]ATP assessed as residual activity at 3 uM; summary of the method: as §2
# [14] = target: Tyrosine-protein kinase ITK/TSK (Homo sapiens) (UniProt Q08881); test: Inhibition of ITK (unknown origin) using [gamma-33P]ATP assessed as residual activity at 3 uM
# Summary of the method: (§3)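 Radiometric kinase profiling service covering 288 kinases (261 wild-type, 27 mutant). Inhibition was read as incorporation from [γ-³³P]ATP.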
# [15] = target: Aurora kinase C (Homo sapiens) (UniProt Q9UQB9); test: Inhibition of Aurora C (unknown origin) using [gamma-33P]ATP assessed as residual activity at 3 uM; summary of the method: as §2
# [16] = target: Serine/threonine-protein kinase WNK3 (Homo sapiens) (UniProt Q9BYP7); test: Inhibition of WNK3 (unknown origin) using [gamma-33P]ATP assessed as residual activity at 3 uM
# [17] = target: Serine/threonine-protein kinase TBK1 (Homo sapiens) (UniProt Q9UHD2); test: Inhibition of TBK1 (unknown origin) using [gamma-33P]ATP assessed as residual activity at 3 uM
# [18] = target: Serine/threonine-protein kinase TAO2 (Homo sapiens) (UniProt Q9UL54); test: Inhibition of TAOK2 (unknown origin) using [gamma-33P]ATP assessed as residual activity at 3 uM
# [19] = target: Testis-specific serine/threonine-protein kinase 1 (Homo sapiens) (UniProt Q9BXA7); test: Inhibition of STK22D (unknown origin) using [gamma-33P]ATP assessed as residual activity at 3 uM
# [20] = target: Serine/threonine-protein kinase Sgk3 (Homo sapiens) (UniProt Q96BR1); test: Inhibition of SGK3 (unknown origin) using [gamma-33P]ATP assessed as residual activity at 3 uM
# [21] = target: Rho-associated protein kinase 2 (Homo sapiens) (UniProt O75116); test: Inhibition of ROCK2 (unknown origin) using [gamma-33P]ATP assessed as residual activity at 3 uM
# [22] = target: Rho-associated protein kinase 1 (Homo sapiens) (UniProt Q13464); test: Inhibition of ROCK1 (unknown origin) using [gamma-33P]ATP assessed as residual activity at 3 uM
# [23] = target: Homeodomain-interacting protein kinase 3 (Homo sapiens) (UniProt Q9H422); test: Inhibition of HIPK3 (unknown origin) using [gamma-33P]ATP assessed as residual activity at 3 uM; summary of the method: as §3
# [24] = target: Receptor-type tyrosine-protein kinase FLT3 (Homo sapiens) (UniProt P36888); test: Inhibition of FLT3 (unknown origin) using [gamma-33P]ATP assessed as residual activity at 3 uM; summary of the method: as §3
# [25] = target: Fibroblast growth factor receptor 4 (Homo sapiens) (UniProt P22455); test: Inhibition of FGFR4 (unknown origin) using [gamma-33P]ATP assessed as residual activity at 3 uM; summary of the method: as §1
# [26] = target: Tyrosine-protein kinase Fes/Fps (Homo sapiens) (UniProt P07332); test: Inhibition of Fes (unknown origin) using [gamma-33P]ATP assessed as residual activity at 3 uM; summary of the method: as §3
# [27] = target: Fibroblast growth factor receptor 1 (Homo sapiens) (UniProt P11362); test: Inhibition of FGFR1 (unknown origin) using [gamma-33P]ATP assessed as residual activity at 3 uM; summary of the method: as §1
# [28] = target: Ephrin type-B receptor 2 (Homo sapiens) (UniProt P29323); test: Inhibition of EPHB2 (unknown origin) using [gamma-33P]ATP assessed as residual activity at 3 uM; summary of the method: as §1
# [29] = target: Ephrin type-A receptor 4 (Homo sapiens) (UniProt P54764); test: Inhibition of EPHA4 (unknown origin) using [gamma-33P]ATP assessed as residual activity at 3 uM; summary of the method: as §1
# [30] = target: Ephrin type-A receptor 3 (Homo sapiens) (UniProt P29320); test: Inhibition of EPHA3 (unknown origin) using [gamma-33P]ATP assessed as residual activity at 3 uM; summary of the method: as §1
# [31] = target: Serine/threonine-protein kinase D3 (Homo sapiens) (UniProt O94806); test: Inhibition of PRKD3 (unknown origin) using [gamma-33P]ATP assessed as residual activity at 3 uM
# [32] = target: Serine/threonine-protein kinase PLK2 (Homo sapiens) (UniProt Q9NYY3); test: Inhibition of PLK2 (unknown origin) using [gamma-33P]ATP assessed as residual activity at 3 uM
# Casein kinase II subunit alpha (Homo sapiens), sequence (P68400 whole entry, looked up): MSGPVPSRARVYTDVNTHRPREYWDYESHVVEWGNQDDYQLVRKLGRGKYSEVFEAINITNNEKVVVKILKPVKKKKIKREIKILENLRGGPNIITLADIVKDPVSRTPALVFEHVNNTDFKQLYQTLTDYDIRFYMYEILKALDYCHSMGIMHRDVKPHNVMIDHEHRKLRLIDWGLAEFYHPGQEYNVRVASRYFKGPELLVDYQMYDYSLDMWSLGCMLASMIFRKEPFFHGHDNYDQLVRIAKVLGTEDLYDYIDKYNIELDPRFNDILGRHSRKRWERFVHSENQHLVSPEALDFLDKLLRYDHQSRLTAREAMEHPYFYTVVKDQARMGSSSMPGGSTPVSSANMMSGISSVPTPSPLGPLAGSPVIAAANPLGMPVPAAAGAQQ
# Receptor-type tyrosine-protein kinase FLT3 (Homo sapiens), sequence (P36888 whole entry): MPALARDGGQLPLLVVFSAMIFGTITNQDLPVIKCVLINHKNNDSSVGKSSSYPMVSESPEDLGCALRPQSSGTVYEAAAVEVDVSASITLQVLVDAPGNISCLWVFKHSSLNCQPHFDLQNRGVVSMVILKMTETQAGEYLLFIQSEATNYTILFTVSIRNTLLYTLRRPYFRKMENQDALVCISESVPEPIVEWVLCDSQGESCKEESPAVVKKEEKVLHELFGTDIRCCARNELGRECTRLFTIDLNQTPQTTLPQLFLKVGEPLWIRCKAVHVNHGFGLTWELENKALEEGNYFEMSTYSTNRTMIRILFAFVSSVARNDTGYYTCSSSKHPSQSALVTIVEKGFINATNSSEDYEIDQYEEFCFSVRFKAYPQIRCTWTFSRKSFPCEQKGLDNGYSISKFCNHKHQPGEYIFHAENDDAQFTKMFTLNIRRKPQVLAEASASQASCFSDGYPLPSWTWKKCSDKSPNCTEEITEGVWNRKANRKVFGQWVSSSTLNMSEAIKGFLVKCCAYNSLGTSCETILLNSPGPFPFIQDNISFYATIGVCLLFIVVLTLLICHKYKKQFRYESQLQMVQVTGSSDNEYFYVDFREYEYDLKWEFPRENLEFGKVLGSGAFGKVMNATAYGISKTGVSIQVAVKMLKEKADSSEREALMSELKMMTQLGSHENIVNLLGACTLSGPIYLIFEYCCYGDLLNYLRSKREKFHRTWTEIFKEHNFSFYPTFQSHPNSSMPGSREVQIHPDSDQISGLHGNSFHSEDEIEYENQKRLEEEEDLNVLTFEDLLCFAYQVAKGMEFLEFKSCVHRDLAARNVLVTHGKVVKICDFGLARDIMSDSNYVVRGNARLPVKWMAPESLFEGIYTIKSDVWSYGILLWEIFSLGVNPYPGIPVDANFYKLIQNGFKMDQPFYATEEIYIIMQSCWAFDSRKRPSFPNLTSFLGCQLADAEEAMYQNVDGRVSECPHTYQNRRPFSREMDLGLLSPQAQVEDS
# Tyrosine-protein kinase Fes/Fps (Homo sapiens), sequence (P07332 whole entry): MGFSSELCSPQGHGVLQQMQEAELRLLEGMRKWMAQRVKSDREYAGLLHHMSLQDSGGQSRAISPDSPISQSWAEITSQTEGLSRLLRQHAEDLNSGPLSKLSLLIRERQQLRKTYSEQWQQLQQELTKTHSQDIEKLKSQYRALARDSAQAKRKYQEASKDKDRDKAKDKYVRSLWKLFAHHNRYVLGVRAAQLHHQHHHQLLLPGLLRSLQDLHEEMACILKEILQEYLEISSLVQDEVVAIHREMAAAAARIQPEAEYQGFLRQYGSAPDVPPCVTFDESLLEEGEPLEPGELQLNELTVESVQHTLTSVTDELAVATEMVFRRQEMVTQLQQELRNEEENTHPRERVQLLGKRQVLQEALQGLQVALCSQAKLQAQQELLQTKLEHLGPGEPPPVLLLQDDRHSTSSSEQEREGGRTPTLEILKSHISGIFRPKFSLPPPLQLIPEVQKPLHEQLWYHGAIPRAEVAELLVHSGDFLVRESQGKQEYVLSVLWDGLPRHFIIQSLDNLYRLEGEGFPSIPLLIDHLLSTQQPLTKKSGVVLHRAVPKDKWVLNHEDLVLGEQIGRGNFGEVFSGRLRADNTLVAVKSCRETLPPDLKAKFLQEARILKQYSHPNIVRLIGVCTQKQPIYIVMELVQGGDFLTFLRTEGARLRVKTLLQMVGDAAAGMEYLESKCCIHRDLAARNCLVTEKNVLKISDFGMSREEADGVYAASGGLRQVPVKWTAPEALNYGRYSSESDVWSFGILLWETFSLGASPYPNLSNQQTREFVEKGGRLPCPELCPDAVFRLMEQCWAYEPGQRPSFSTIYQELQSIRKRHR
# Platelet-derived growth factor receptor alpha (Homo sapiens), P16234 [D842V], sequence (P16234 whole entry D842V): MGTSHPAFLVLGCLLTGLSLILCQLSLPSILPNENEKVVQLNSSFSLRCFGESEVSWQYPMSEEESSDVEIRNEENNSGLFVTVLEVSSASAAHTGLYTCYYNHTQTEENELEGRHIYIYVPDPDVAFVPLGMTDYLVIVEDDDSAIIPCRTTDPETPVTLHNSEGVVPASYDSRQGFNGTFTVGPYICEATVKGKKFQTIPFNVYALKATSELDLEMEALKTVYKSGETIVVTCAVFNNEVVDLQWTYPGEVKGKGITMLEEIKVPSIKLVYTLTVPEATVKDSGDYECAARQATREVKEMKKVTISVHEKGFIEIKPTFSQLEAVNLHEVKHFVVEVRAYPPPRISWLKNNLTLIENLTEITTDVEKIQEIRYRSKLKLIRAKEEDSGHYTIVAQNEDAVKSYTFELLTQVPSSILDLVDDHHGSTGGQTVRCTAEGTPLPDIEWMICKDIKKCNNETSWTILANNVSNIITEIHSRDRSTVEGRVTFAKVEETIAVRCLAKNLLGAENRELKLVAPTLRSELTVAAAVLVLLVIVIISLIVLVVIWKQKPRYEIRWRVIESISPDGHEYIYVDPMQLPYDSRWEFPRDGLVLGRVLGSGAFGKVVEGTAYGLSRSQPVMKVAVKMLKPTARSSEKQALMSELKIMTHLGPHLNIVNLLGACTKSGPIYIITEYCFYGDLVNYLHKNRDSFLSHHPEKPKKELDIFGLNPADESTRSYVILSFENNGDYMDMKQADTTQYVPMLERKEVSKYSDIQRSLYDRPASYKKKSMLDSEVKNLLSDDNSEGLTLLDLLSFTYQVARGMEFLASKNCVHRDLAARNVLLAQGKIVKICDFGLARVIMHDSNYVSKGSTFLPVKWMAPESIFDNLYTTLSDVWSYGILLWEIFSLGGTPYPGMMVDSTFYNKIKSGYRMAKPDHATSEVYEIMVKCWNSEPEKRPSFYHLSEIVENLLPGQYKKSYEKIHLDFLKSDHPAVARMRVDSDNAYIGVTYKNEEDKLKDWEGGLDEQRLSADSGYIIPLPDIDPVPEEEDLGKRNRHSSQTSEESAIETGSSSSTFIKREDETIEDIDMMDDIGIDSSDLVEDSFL
# Serine/threonine-protein kinase PAK 3 (Homo sapiens), sequence (O75914 whole entry, looked up): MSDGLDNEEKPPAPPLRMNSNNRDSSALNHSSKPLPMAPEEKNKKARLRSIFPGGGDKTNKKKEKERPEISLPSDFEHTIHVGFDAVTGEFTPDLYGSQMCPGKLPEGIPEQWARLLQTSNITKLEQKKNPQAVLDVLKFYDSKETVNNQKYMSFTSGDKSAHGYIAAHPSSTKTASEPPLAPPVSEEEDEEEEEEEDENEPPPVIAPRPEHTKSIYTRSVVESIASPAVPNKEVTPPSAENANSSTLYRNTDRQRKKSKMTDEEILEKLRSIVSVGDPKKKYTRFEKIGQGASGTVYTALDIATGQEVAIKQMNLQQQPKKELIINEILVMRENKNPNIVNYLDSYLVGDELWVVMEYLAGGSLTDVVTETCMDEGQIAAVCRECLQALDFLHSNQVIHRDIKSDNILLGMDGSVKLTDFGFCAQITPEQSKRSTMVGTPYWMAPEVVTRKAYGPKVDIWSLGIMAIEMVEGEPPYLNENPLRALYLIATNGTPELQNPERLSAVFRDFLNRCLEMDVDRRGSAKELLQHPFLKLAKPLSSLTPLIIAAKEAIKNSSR
# Platelet-derived growth factor receptor alpha (Homo sapiens), P16234 [T674I], sequence (P16234 whole entry T674I): as the sequence (P16234 whole entry D842V) above, with T674I, V842D counted along it
# Serine/threonine-protein kinase Sgk3 (Homo sapiens), sequence (Q96BR1 whole entry): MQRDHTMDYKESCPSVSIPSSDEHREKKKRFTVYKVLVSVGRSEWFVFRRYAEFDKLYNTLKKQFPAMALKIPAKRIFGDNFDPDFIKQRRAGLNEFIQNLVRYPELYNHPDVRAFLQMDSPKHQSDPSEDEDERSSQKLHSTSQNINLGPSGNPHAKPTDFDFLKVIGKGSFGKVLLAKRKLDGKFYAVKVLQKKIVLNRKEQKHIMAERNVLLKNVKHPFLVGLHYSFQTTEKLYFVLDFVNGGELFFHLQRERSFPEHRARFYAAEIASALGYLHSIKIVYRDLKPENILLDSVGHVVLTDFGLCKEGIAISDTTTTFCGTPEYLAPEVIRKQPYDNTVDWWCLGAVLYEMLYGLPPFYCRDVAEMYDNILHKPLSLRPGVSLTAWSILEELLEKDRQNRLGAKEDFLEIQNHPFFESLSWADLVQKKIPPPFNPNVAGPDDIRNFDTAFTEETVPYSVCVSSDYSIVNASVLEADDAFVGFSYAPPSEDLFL
# Serine/threonine-protein kinase 26 (Homo sapiens), sequence (Q9P289 whole entry, looked up): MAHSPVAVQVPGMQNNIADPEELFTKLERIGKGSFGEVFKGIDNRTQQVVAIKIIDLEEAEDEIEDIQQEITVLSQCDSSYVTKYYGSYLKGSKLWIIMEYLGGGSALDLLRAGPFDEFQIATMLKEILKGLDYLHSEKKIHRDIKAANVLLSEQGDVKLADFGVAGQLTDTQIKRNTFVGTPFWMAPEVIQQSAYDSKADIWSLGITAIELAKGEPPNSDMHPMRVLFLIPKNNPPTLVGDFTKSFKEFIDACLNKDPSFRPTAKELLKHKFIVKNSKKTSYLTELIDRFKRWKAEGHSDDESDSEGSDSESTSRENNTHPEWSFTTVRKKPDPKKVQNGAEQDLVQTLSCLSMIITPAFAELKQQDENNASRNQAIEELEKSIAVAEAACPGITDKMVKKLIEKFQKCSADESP
smiles,measurement,setting,value
CCc1ccc(-c2ccc3c(c2)-c2[nH]ncc2S(=O)(=O)N3C)cc1,Activity,[1],94%
same,Activity,[2],91%
same,Activity,[3],95%
same,Activity,[4],87%
same,Activity,[5],98%
same,Activity,[6],101%
same,Activity,[7],89%
same,Activity,[8],94%
same,Activity,[9],98%
same,Activity,[10],26%
same,Activity,[11],98%
same,Activity,[12],36%
same,Activity,[13],68%
same,Activity,[14],88%
same,Activity,[15],87%
same,Activity,[16],106%
same,Activity,[17],71%
same,Activity,[18],100%
same,Activity,[19],87%
same,Activity,[20],93%
same,Activity,[21],94%
same,Activity,[22],94%
same,Activity,[23],104%
same,Activity,[24],53%
same,Activity,[25],87%
same,Activity,[26],78%
same,Activity,[27],95%
same,Activity,[28],95%
same,Activity,[29],95%
same,Activity,[30],97%
same,Activity,[31],91%
same,Activity,[32],95%
